Data published in ChEMBL document CHEMBL1649090, “Discovery of (7R)-14-cyclohexyl-7-{[2-(dimethylamino)ethyl](methyl) amino}-7,8-dihydro-6H-indolo[1,2-e][1,5]benzoxazocine-11-carboxylic acid (MK-3281), a potent and orally bioavailable finger-loop inhibitor of the hepatitis C virus NS5B polymerase” (J Med Chem, 2011).

Assays:
[1] = test system: Hepatitis C virus; test: Inhibition of HCV1b NS5B delta21 polymerase after 1 hr; type: single protein, Hepatitis C virus subtype 1b
In short: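 Enzyme inhibition IC50 measured on genotype 1b HCV NS5B polymerase truncated by 21 C-terminal residues (ΔC21).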

[2] = test system: Hepatitis C virus; test: Antiviral activity against HCV1b infected in human Huh-7 cells assessed as inhibition of viral RNA replication after 96 hrs by ELISA assay in presence of 10% fetal calf serum; type: functional, organism-based, Hepacivirus hominis; settings: genotype 1b, Huh-7, 96 h
[3] = test system: Hepatitis C virus; test: Antiviral activity against HCV1b infected in human Huh-7 cells assessed as inhibition of viral RNA replication after 96 hrs by ELISA assay in presence of 50% normal human serum; type: functional, organism-based, Hepacivirus hominis; settings: genotype 1b, Huh-7, 96 h
[4] = test system: Hepatitis C virus; test: Ratio of EC50 for HCV1b to EC50 for HCV1b in presence of 50% normal human serum; type: functional, Hepacivirus hominis, genotype 1b
[5] = Fraction unbound in human plasma; type: ADME, cell-free
[6] = Intrinsic clearance in rat liver microsomes assessed per mg of protein; type: ADME, Microsome
[7] = Ratio of drug level in liver to plasma in Sprague-Dawley rat liver at 3 mg/kg, po after 6 hrs; type: ADME, organism-based; parameters: dose 3 mg/kg, route oral
In short: (§1)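 Sprague-Dawley rats (n = 3) received the compound as its TFA salt in DMSO/PEG400/water 20%/60%/20%, as a single iv dose of 3 mg/kg or a single oral dose of 3 mg/kg. Liver tissue and plasma concentrations were measured 6 h after the oral dose.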

[8] = Clearance in Sprague-Dawley rat at 3 mg/kg, iv; type: ADME, organism-based; parameters: dose 3 mg/kg, route intravenous; settings: in vivo; in short: as §1
[9] = Oral bioavailability in Sprague-Dawley rat at 3 mg/kg; type: ADME, organism-based; settings: in vivo
In short: (§2)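 Single-dose rat PK with the compound given as its TFA salt to Sprague-Dawley rats (n = 3) in DMSO/PEG400/water 20%/60%/20%. Dosing was 3 mg/kg iv and 3 mg/kg po.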

[10] = Cmax in Sprague-Dawley rat at 3 mg/kg, po; type: ADME, organism-based; parameters: dose 3 mg/kg, route oral; settings: in vivo; in short: as §1
[11] = Volume of distribution in Sprague-Dawley rat at 3 mg/kg, iv; type: ADME, organism-based; parameters: dose 3 mg/kg, route intravenous; settings: in vivo
In short: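 Sprague-Dawley rats (n = 3) received a single 3 mg/kg iv dose, given as the TFA salt, in DMSO/PEG400/water 20%/60%/20%. Plasma clearance, half-life and volume of distribution were derived.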

[12] = Intrinsic clearance in dog liver microsomes assessed per mg of protein; type: ADME, Canis lupus familiaris, Microsome
[13] = Drug level in Sprague-Dawley rat liver at 3 mg/kg, po after 6 hrs; type: ADME, organism-based; parameters: dose 3 mg/kg, route oral; settings: read-out: Drug uptake; in short: as §1
[14] = Half life in Sprague-Dawley rat at 3 mg/kg, iv; type: ADME, organism-based; parameters: dose 3 mg/kg, route intravenous; settings: in vivo; in short: as §1
[15] = AUC in Sprague-Dawley rat at 3 mg/kg, po; type: ADME, organism-based; parameters: dose 3 mg/kg, route oral; settings: plasma; in short: as §2
[16] = Intrinsic clearance in human liver microsomes assessed per mg of protein; type: ADME, Microsome

| Structure (SMILES) | IC50 [1] [nM] | EC50 [2] [nM] | EC50 [3] [nM] | Ratio EC50 [4] | also measured |
| --- | --- | --- | --- | --- | --- |
| O=C(O)c1ccc2c(C3CCCCC3)c3n(c2c1)CCCOc1ccccc1-3 | 42 | 2740 | – | – | – |
| CN1CCN(C2COc3ccccc3-c3c(C4CCCCC4)c4ccc(C(=O)O)cc4n3C2)CC1 (racemic) | 10 | 120 | 361 | – | – |
| CN(CCN1CCCC1)C1COc2ccccc2-c2c(C3CCCCC3)c3ccc(C(=O)O)cc3n2C1 (racemic) | 11 | 99 | 335 | – | – |
| CN(C)C1COc2ccccc2-c2c(C3CCCCC3)c3ccc(C(=O)O)cc3n2C1 (racemic) | 32 | 570 | 2110 | 4 | – |
| CN(C)CCN1CC2(COc3ccccc3-c3c(C4CCCCC4)c4ccc(C(=O)O)cc4n3C2)C1 | 4 | 80 | 454 | – | – |
| CN(CCN1CCOCC1)C1COc2ccccc2-c2c(C3CCCCC3)c3ccc(C(=O)O)cc3n2C1 (racemic) | 10 | 90 | 312 | – | – |
| CN(C)CCO[C@@H]1COc2ccccc2-c2c(C3CCCCC3)c3ccc(C(=O)O)cc3n2C1 | 19 | 78 | 493 | 6 | – |
| CN(C)C(=O)CNC1COc2ccccc2-c2c(C3CCCCC3)c3ccc(C(=O)O)cc3n2C1 (racemic) | 51 | 766 | > 5000 | – | – |
| COc1ccc2c(c1)[C@H]1[C@@H](CCN1CCN(C)C)Cn1c-2c(C2CCCCC2)c2ccc(C(=O)O)cc21 | 4 | 29 | – | – | – |
| CN(C)CC(=O)NC1COc2ccccc2-c2c(C3CCCCC3)c3ccc(C(=O)O)cc3n2C1 (racemic) | 47 | 170 | 1430 | – | – |
| CC(C)N(CCN(C)C)C1COc2ccccc2-c2c(C3CCCCC3)c3ccc(C(=O)O)cc3n2C1 (racemic) | 34 | 138 | 1200 | 7 | – |
| CNC1COc2ccccc2-c2c(C3CCCCC3)c3ccc(C(=O)O)cc3n2C1 (racemic) | 51 | 1030 | 4980 | – | – |
| CN(C)CCO[C@H]1COc2ccccc2-c2c(C3CCCCC3)c3ccc(C(=O)O)cc3n2C1 | 72 | 432 | 1410 | – | – |
| CN(C)CC(=O)N(C)C1COc2ccccc2-c2c(C3CCCCC3)c3ccc(C(=O)O)cc3n2C1 (stereo not drawn) | 31 | 73 | 743 | 10 | fraction unbound [5]: 0.005 |
| CC(C)N1CC2(COc3ccccc3-c3c(C4CCCCC4)c4ccc(C(=O)O)cc4n3C2)C1 | 30 | 338 | 590 | – | – |
| CC(C)N1CC[C@H](N2CCn3c(c(C4CCCCC4)c4sc(C(=O)O)cc43)-c3ccccc3C2)C1 | 19 | 150 | – | – | – |
| CN(C)CCN(C)[C@@H]1COc2ccccc2-c2c(C3CCCCC3)c3ccc(C(=O)O)cc3n2C1 | 35 | 338 | 1680 | 3 | – |
| NCCNC1COc2ccccc2-c2c(C3CCCCC3)c3ccc(C(=O)O)cc3n2C1 (racemic) | 12 | 591 | 1700 | 4 | – |
| CN1CCN(CCN(C)C2COc3ccccc3-c3c(C4CCCCC4)c4ccc(C(=O)O)cc4n3C2)CC1 (racemic) | 8 | 66 | 581 | 9 | fraction unbound [5]: 0.011 |
| CN(C)CCCNC1COc2ccccc2-c2c(C3CCCCC3)c3ccc(C(=O)O)cc3n2C1 (racemic) | 17 | 258 | 1370 | 4 | – |
| CN(C)CCN(C)C1COc2ccccc2-c2c(C3CCCCC3)c3ccc(C(=O)O)cc3n2C1 (racemic) | 15 | 73 | 313 | – | fraction unbound [5]: 0.027 |
| CN(C)CCNC1COc2ccccc2-c2c(C3CCCCC3)c3ccc(C(=O)O)cc3n2C1 (racemic) | 32 | 173 | 856 | 4 | microsomal CLint [6]: 7 µL/min/mg; Kp at 6 h [7]: 21; clearance [8]: 21 mL/min/kg; bioavailability [9]: 20%; Cmax [10]: 300 nM; Vd [11]: 3.2 L/kg; microsomal CLint [12]: 7 µL/min/mg; concentration at 6 h [13]: 1300 nM; half-life [14]: 3 h; AUC [15]: 0.9 µM·h; microsomal CLint [16]: 5 µL/min/mg |
| O=C(O)c1ccc2c(C3CCCCC3)c3n(c2c1)CCCc1ccccc1-3 | 35 | 10400 | – | – | – |
| COCCNC1COc2ccccc2-c2c(C3CCCCC3)c3ccc(C(=O)O)cc3n2C1 (racemic) | 63 | 2480 | – | – | – |
| CN1CCC(NC2COc3ccccc3-c3c(C4CCCCC4)c4ccc(C(=O)O)cc4n3C2)CC1 (racemic) | 21 | 224 | 1130 | 4 | – |
| CCN(CCN(C)C)C1COc2ccccc2-c2c(C3CCCCC3)c3ccc(C(=O)O)cc3n2C1 (racemic) | 11 | 153 | 1030 | 7 | – |
| CN(C)CCN1CCn2c(c(C3CCCCC3)c3ccc(C(=O)O)cc32)-c2ccccc2C1 | 27 | – | – | – | microsomal CLint [6]: 100 µL/min/mg; clearance [8]: 61 mL/min/kg; Cmax [10]: 200 nM; Vd [11]: 5.1 L/kg; microsomal CLint [12]: 26 µL/min/mg; concentration at 6 h [13]: 640 nM; half-life [14]: 1.6 h; AUC [15]: 0.7 µM·h; microsomal CLint [16]: 5 µL/min/mg |
| CNCCN(C)C1COc2ccccc2-c2c(C3CCCCC3)c3ccc(C(=O)O)cc3n2C1 (racemic) | 9 | 83 | 550 | – | – |
| CCN(CC)C1CCN(C(=O)Cn2c(-c3ccc(Cl)cc3)c(C3CCCCC3)c3ccc(C(=O)O)cc32)CC1 | 48 | – | – | – | Kp at 6 h [7]: 16 |
